Assay results published in ChEMBL document CHEMBL1955833, “Wnt inhibition correlates with human embryonic stem cell cardiomyogenesis: a structure-activity relationship study based on inhibitors for the Wnt response” (J Med Chem, 2012).

Assays:
[1] = Inhibition of beta-catenin-dependent canonical Wnt3 pathway in human HEK293T cells by luciferase reporter gene assay; assay type: cell-based; details: HEK-293T
[2] = Inhibition of beta-catenin-dependent canonical Wnt3A pathway in human HEK293T cells at 1 uM by luciferase reporter gene assay; assay type: cell-based; details: HEK-293T
In short: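 HEK293T cells transiently co-transfected with Super(8x)TOPflash (TCF-firefly luciferase), TK-Renilla luciferase for normalization, and a Wnt3A-expressing vector to activate the pathway. Compounds tested at a single concentration of 1 μM, alongside untreated and DMSO vehicle controls. Firefly signal normalized to Renilla.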

H9 [3] = experiment: Cardiogenic activity in human H9 cells after 14 days by MYH6-mCherry reporter gene assay relative to 4-[(1R,2S,6R,7S)-3,5-dioxo-4-azatricyclo[5.2.1.0~2,6~]dec-8-en-4-yl]-N-quinolin-8-ylbenzamide; assay type: functional
In short: (§1)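 hESC embryoid bodies grown to day 4, dissociated to single cells and plated in 384-well format with serial compound dilutions. At day 10 switched to serum-free medium with T3. At day 14 moved to PBS and imaged for red fluorescence. Total area and intensity of the MYH6-mCherry reporter were quantified per well and expressed as percent cardiogenesis, with the reference set to 100% at its maximum.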

[4] = Half life in phosphate buffer pH 7.4 at 10 uM by HPLC analysis; assay type: physicochemical
In short: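 Degradation followed by HPLC, and half-life determined where degradation occurred.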

[5] = Cardiogenic activity in human embryonic stem cells at 2 uM by MYH6 reporter gene assay relative to control; assay type: functional, Embryonic stem cell
HEK-293T = experiment: Cytotoxicity against human HEK293T cells at 0.2 to 20 uM after 24 hrs by alamar blue assay; assay type: cell-based
H9 [6] = experiment: Cardiogenic activity in human H9 cells at 10 uM after 14 days by MYH6-mCherry reporter gene assay relative to 4-[(1R,2S,6R,7S)-3,5-dioxo-4-azatricyclo[5.2.1.0~2,6~]dec-8-en-4-yl]-N-quinolin-8-ylbenzamide; assay type: functional; in short: as §1
[7] = Cardiogenic activity in human embryonic stem cells at 2.5 uM by MYH6 reporter gene assay relative to control; assay type: functional, Embryonic stem cell

O=C(Nc1ccc(N2C(=O)[C@@H]3[C@@H]4CC[C@@H](C4)[C@@H]3C2=O)cc1)c1cccc2cccnc12
IC50 [1]: 119 nM | inhibition [2]: 91% | Activity (H9 [3]): 1% | half-life at 10 µM [4]: 3.8 h

Oc1nc(-c2ccc(C(F)(F)F)cc2)nc2c1CSCC2
IC50 [1]: 51 nM | fold change (FC) [5]: 1000 | Activity (HEK-293T): Non-toxic

O=C1[C@@H]2[C@@H]3CC[C@@H](C3)[C@@H]2C(=O)N1[C@H]1CC[C@H](C(=O)Nc2cccc3ccncc23)CC1
IC50 [1]: 93 nM | inhibition [2]: 91% | Activity (H9 [6]): 24% | Activity (H9 [3]): Dose-dependent effect | Activity (H9 [3]; record 2): 25%

Cc1ccc2nc(NC(=O)CSc3nc4c(c(=O)n3-c3ccc(F)cc3)SCC4)sc2c1
fold change (FC) [7]: 1000 | IC50 [1]: 538 nM | Activity (HEK-293T): Non-toxic
